Experimental data from PMC5761012 (Journal of Pharmaceutical Analysis, 2013).

Key:
[1] = system: human plasma proteins; experiment: Human plasma protein binding by equilibrium dialysis with UPLC-MS/MS; type: in vitro ADME; details: for Kd at 72 h: human, human plasma (equilibrium dialysis against phosphate buffer); for maximum binding ability β: modified Scatchard equation, extract 1.2 to 60 μg/mL, human plasma, Pt 71.28 g/L
Method in brief: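 Blank human plasma was placed in 10 kDa dialysis bags (pre-soaked in pH 7.4 phosphate buffer) and dialysed at 4 °C for 72 h against buffer containing the aqueous plant extract (1.2–60 µg/mL). Inside-bag concentration gave total drug; outside gave free drug. Analysis was by UPLC–ESI-MS/MS after methanol/formic acid protein precipitation, with matrix-specific 1/x² weighted calibration. Parameters came from a modified Scatchard fit using Pt 71.28 g/L (Lowry) and plasma water 99.25%.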

[2] = Analyte stability in human plasma and phosphate buffer; type: in vitro ADME; details: for time stable at ambient temperature / reduction of the concentration after three freeze–thaw cycles: QC samples; for time stable at ambient temperature: human plasma and phosphate buffer, three concentration levels; for reduction of the concentration after three freeze–thaw cycles: −20 °C to room temperature; for time stable in auto-sampler conditions: processed QC samples, 15 °C
Method in brief: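 Processed QC samples in human plasma and pH 7.4 phosphate buffer were tested at three concentration levels, three replicates each. Conditions were 6 h at ambient temperature, or three freeze (−20 °C)/thaw (room temperature) cycles followed by 24 h at 15 °C in the auto-sampler. Separately, samples were held 96 h at 4 °C. Mean UPLC–ESI-MS/MS concentrations were compared with freshly prepared QC samples.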

Compound: O=c1cc(-c2ccc(O)cc2)oc2c([C@@H]3O[C@H](CO)[C@@H](O)[C@H](O)[C@H]3O)c(O)cc(O)c12 [vitexin]
- Kd at 72 h [1]: 19.7 µM
- maximum binding ability β [1]: 1.650 µmol/g
- time stable at ambient temperature [2]: at least 6 h
- reduction of the concentration after three freeze–thaw cycles [2]: < 10%
- time stable in auto-sampler conditions [2]: ≥ 24 h

Compound: C[C@@H]1O[C@@H](Oc2c(-c3ccc(O)c(O)c3)oc3cc(O)cc(O)c3c2=O)[C@H](O)[C@H](O)[C@H]1O [quercitrin]
- Kd at 72 h [1]: 5.29 µM
- maximum binding ability β [1]: 0.6420 µmol/g
- time stable at ambient temperature [2]: at least 6 h
- reduction of the concentration after three freeze–thaw cycles [2]: < 10%
- time stable in auto-sampler conditions [2]: ≥ 24 h

Compound: O=c1cc(-c2ccc(O)c(O)c2)oc2c([C@@H]3O[C@H](CO)[C@@H](O)[C@H](O)[C@H]3O)c(O)cc(O)c12 [orientin]
- Kd at 72 h [1]: 26.6 µM
- maximum binding ability β [1]: 2.685 µmol/g
- time stable at ambient temperature [2]: at least 6 h
- reduction of the concentration after three freeze–thaw cycles [2]: < 10%
- time stable in auto-sampler conditions [2]: ≥ 24 h
